Data as given in ChEMBL document CHEMBL4043093, “2-Oxo-3, 4-dihydropyrimido[4, 5-d]pyrimidinyl derivatives as new irreversible pan fibroblast growth factor receptor (FGFR) inhibitors” (Eur J Med Chem, 2017).

Experiments:
[1] = system: Tyrosine-protein kinase ABL1 (Homo sapiens), P00519 [M351T]; test: Inhibition of human phosphorylated ABL1 M351T mutant (S229 to K512 residues) expressed in HEK293 cells assessed as residual activity at 1000 nM after 30 mins by Kinomescan method relative to control; assay type: cell-based
Summary of the method: (§1)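 Single-point screen at a fixed 1 µM, run within a 456-kinase DiscoveRx KINOMEscan panel. Each kinase's read-out is Percent Control, i.e. signal relative to a control without compound. Hits were scored by a Percent Control < 35 cut-off, and an S(35) selectivity score was calculated across the non-mutant kinases.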

[2] = molecular target: Mitogen-activated protein kinase kinase kinase 6 (Homo sapiens) (UniProt O95382); test: Inhibition of wild-type human partial length ASK2 (M278 to R972 residues) expressed in HEK293 cells assessed as residual activity at 1000 nM after 30 mins by Kinomescan method relative to control; assay type: cell-based
[3] = molecular target: Cyclin-dependent kinase 4 (Homo sapiens) (UniProt P11802); test: Inhibition of wild-type human full length CDK4 (M1 to E303 residues) expressed in HEK293 cells assessed as residual activity at 1000 nM after 30 mins by Kinomescan method relative to control; assay type: cell-based; summary of the method: as §1
[4] = molecular target: Cyclin-dependent kinase-like 1 (Homo sapiens) (UniProt Q00532); test: Inhibition of wild-type human full length CDKL1 (M1 to I358 residues) expressed in HEK293 cells assessed as residual activity at 1000 nM after 30 mins by Kinomescan method relative to control; assay type: cell-based; summary of the method: as §1
[5] = molecular target: Epithelial discoidin domain-containing receptor 1 (Homo sapiens) (UniProt Q08345); test: Inhibition of wild-type human partial length DDR1 (R565 to V876 residues) expressed in Escherichia coli BL21 assessed as residual activity at 1000 nM after 30 mins by Kinomescan method relative to control
[6] = molecular target: Receptor tyrosine-protein kinase erbB-4 (Homo sapiens) (UniProt Q15303); test: Inhibition of wild-type human partial length ERBB4 (L690 to K994 residues) expressed in Escherichia coli BL21 assessed as residual activity at 1000 nM after 30 mins by Kinomescan method relative to control
[7] = molecular target: Serine/threonine-protein kinase/endoribonuclease IRE1 (Homo sapiens) (UniProt O75460); test: Inhibition of wild-type human partial length ERN1 (S551 to E852 residues) expressed in HEK293 cells assessed as residual activity at 1000 nM after 30 mins by Kinomescan method relative to control; assay type: cell-based
[8] = system: Receptor-type tyrosine-protein kinase FLT3 (Homo sapiens), P36888 [D835V]; test: Inhibition of human partial length FLT3 D835V mutant (V592 to Y969 residues) expressed in Escherichia coli BL21 assessed as residual activity at 1000 nM after 30 mins by Kinomescan method relative to control
Summary of the method: (§2)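 KINOMEscan binding panel of 456 kinases, with the test compound at a single concentration of 1 µM. Read-out is Percent Control.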

[9] = system: Mast/stem cell growth factor receptor Kit (Homo sapiens), P10721 [D816H]; test: Inhibition of human partial length KIT D816H mutant (I571 to D952 residues) expressed in HEK293 cells assessed as residual activity at 1000 nM after 30 mins by Kinomescan method relative to control; assay type: cell-based; summary of the method: as §2
[10] = molecular target: Dual specificity mitogen-activated protein kinase kinase 1 (Homo sapiens) (UniProt Q02750); test: Inhibition of wild-type human full length MEK1 (M1 to V393 residues) expressed in HEK293 cells assessed as residual activity at 1000 nM after 30 mins by Kinomescan method relative to control; assay type: cell-based
Summary of the method: (§3)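 Single-concentration screen at 1 µM across a 456-kinase KINOMEscan panel. The read-out is Percent Control for each kinase.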

[11] = molecular target: Serine/threonine-protein kinase Nek3 (Homo sapiens) (UniProt P51956); test: Inhibition of wild-type human full length NEK3 (M1 to R506 residues) expressed in HEK293 cells assessed as residual activity at 1000 nM after 30 mins by Kinomescan method relative to control; assay type: cell-based; summary of the method: as §3
[12] = molecular target: Serine/threonine-protein kinase Nek7 (Homo sapiens) (UniProt Q8TDX7); test: Inhibition of wild-type human full length NEK7 (M1 to S302 residues) expressed in Escherichia coli BL21 assessed as residual activity at 1000 nM after 30 mins by Kinomescan method relative to control; summary of the method: as §3
[13] = molecular target: Phosphorylase b kinase gamma catalytic chain, skeletal muscle/heart isoform (Homo sapiens) (UniProt Q16816); test: Inhibition of wild-type human full length PHKG1 (M1 to Y387 residues) expressed in Escherichia coli BL21 assessed as residual activity at 1000 nM after 30 mins by Kinomescan method relative to control; summary of the method: as §3
[14] = system: Phosphatidylinositol 4,5-bisphosphate 3-kinase catalytic subunit alpha isoform (Homo sapiens), P42336 [E542K]; test: Inhibition of human partial length PIK3CA E542K mutant (R108 to N1068 residues) expressed in HEK293 cells assessed as residual activity at 1000 nM after 30 mins by Kinomescan method relative to control; assay type: cell-based; summary of the method: as §2
[15] = molecular target: Protein kinase C delta type (Homo sapiens) (UniProt Q05655); test: Inhibition of wild-type human partial length PRKCD (Q328 to D676 residues) expressed in Escherichia coli BL21 assessed as residual activity at 1000 nM after 30 mins by Kinomescan method relative to control
[16] = system: Proto-oncogene tyrosine-protein kinase receptor Ret (Homo sapiens), P07949 [M918T]; test: Inhibition of human partial length RET M918T mutant (E713 to D1014 residues) expressed in Escherichia coli BL21 assessed as residual activity at 1000 nM after 30 mins by Kinomescan method relative to control; summary of the method: as §1
[17] = molecular target: Ribosomal protein S6 kinase alpha-5 (Homo sapiens) (UniProt O75582); test: Inhibition of wild-type human partial length C-terminal RPS6KA5 kinase domain 2 (V390 to T718 residues) expressed in Escherichia coli BL21 assessed as residual activity at 1000 nM after 30 mins by Kinomescan method relative to control
[18] = molecular target: Serine/threonine-protein kinase 16 (Homo sapiens) (UniProt O75716); test: Inhibition of wild-type human partial length STK16 (G11 to I305 residues) expressed in Escherichia coli BL21 assessed as residual activity at 1000 nM after 30 mins by Kinomescan method relative to control
[19] = molecular target: Non-receptor tyrosine-protein kinase TYK2 (Homo sapiens) (UniProt P29597); test: Inhibition of wild-type human partial length TYK2 JH2 pseudokinase domain (G556 to D888 residues) expressed in HEK293 cells assessed as residual activity at 1000 nM after 30 mins by Kinomescan method relative to control; assay type: cell-based
[20] = molecular target: Serine/threonine-protein kinase WNK2 (Homo sapiens) (UniProt Q9Y3S1); test: Inhibition of wild-type human partial length WNK2 (V47 to D482 residues) expressed in HEK293 cells assessed as residual activity at 1000 nM after 30 mins by Kinomescan method relative to control; assay type: cell-based
[21] = molecular target: Serine/threonine-protein kinase 32C (Homo sapiens) (UniProt Q86UX6); test: Inhibition of wild-type human partial length YANK3 (M68 to G486 residues) expressed in Escherichia coli BL21 assessed as residual activity at 1000 nM after 30 mins by Kinomescan method relative to control

Mast/stem cell growth factor receptor Kit (Homo sapiens), P10721 [D816H], sequence (P10721 whole entry D816H, the tested form may be a part): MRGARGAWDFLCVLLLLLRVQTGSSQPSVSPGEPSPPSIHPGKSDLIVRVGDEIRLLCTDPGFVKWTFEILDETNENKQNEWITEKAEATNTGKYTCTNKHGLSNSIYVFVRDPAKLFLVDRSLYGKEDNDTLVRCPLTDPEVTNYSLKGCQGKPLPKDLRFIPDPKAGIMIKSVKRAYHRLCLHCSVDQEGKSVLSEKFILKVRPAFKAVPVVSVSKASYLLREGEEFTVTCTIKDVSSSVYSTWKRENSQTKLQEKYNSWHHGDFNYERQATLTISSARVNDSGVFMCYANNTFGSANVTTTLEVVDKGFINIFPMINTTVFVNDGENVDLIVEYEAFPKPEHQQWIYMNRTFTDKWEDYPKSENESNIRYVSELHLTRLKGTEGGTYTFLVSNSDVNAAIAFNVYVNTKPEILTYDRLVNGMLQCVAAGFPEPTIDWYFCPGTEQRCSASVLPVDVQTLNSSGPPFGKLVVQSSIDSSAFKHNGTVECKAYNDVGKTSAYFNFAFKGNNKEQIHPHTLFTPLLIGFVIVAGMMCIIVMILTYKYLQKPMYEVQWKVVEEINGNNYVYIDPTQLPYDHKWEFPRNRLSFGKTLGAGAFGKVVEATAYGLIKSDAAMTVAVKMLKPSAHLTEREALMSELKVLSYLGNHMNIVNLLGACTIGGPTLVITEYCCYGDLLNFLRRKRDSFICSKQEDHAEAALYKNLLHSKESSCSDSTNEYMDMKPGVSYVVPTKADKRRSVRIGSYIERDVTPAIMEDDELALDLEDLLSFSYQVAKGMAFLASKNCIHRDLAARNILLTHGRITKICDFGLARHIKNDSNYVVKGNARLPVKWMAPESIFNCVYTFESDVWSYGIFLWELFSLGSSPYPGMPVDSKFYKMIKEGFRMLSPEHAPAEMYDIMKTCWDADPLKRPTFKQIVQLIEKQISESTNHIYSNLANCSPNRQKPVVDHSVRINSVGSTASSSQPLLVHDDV
Epithelial discoidin domain-containing receptor 1 (Homo sapiens), sequence (Q08345 whole entry, the tested form may be a part): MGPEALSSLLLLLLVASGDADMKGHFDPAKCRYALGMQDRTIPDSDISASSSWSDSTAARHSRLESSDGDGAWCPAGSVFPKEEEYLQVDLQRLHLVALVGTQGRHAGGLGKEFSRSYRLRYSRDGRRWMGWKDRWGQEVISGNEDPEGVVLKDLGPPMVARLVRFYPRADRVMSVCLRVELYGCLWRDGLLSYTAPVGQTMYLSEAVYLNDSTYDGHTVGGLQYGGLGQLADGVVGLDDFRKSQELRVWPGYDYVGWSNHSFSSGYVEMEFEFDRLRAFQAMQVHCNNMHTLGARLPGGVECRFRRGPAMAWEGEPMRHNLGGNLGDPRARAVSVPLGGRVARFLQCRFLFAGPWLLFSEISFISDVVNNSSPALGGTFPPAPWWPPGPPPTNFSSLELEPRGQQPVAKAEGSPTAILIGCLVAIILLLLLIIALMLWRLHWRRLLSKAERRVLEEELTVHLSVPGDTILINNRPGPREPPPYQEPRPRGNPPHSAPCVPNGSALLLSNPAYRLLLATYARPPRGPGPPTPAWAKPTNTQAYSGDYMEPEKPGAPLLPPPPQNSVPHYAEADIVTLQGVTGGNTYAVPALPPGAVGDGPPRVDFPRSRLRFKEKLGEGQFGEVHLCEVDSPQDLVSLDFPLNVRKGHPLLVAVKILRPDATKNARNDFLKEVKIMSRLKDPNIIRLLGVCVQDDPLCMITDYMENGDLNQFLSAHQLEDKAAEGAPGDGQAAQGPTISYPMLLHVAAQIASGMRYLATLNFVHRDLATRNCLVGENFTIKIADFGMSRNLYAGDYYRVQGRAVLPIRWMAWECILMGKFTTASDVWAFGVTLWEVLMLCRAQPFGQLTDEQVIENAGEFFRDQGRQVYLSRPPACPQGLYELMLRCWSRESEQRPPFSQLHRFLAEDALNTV
Dual specificity mitogen-activated protein kinase kinase 1 (Homo sapiens), sequence (Q02750 whole entry, the tested form may be a part): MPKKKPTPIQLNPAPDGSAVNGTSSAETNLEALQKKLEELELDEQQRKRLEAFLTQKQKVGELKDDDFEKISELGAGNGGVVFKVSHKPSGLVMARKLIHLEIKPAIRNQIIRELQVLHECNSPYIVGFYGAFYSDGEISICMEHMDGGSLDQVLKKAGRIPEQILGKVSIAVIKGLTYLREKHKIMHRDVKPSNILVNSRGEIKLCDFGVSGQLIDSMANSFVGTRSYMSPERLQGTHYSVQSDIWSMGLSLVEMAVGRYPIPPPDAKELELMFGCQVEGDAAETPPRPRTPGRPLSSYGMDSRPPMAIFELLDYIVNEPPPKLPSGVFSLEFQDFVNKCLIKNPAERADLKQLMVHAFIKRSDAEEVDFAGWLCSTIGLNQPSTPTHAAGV
Serine/threonine-protein kinase WNK2 (Homo sapiens), sequence (Q9Y3S1 whole entry, the tested form may be a part): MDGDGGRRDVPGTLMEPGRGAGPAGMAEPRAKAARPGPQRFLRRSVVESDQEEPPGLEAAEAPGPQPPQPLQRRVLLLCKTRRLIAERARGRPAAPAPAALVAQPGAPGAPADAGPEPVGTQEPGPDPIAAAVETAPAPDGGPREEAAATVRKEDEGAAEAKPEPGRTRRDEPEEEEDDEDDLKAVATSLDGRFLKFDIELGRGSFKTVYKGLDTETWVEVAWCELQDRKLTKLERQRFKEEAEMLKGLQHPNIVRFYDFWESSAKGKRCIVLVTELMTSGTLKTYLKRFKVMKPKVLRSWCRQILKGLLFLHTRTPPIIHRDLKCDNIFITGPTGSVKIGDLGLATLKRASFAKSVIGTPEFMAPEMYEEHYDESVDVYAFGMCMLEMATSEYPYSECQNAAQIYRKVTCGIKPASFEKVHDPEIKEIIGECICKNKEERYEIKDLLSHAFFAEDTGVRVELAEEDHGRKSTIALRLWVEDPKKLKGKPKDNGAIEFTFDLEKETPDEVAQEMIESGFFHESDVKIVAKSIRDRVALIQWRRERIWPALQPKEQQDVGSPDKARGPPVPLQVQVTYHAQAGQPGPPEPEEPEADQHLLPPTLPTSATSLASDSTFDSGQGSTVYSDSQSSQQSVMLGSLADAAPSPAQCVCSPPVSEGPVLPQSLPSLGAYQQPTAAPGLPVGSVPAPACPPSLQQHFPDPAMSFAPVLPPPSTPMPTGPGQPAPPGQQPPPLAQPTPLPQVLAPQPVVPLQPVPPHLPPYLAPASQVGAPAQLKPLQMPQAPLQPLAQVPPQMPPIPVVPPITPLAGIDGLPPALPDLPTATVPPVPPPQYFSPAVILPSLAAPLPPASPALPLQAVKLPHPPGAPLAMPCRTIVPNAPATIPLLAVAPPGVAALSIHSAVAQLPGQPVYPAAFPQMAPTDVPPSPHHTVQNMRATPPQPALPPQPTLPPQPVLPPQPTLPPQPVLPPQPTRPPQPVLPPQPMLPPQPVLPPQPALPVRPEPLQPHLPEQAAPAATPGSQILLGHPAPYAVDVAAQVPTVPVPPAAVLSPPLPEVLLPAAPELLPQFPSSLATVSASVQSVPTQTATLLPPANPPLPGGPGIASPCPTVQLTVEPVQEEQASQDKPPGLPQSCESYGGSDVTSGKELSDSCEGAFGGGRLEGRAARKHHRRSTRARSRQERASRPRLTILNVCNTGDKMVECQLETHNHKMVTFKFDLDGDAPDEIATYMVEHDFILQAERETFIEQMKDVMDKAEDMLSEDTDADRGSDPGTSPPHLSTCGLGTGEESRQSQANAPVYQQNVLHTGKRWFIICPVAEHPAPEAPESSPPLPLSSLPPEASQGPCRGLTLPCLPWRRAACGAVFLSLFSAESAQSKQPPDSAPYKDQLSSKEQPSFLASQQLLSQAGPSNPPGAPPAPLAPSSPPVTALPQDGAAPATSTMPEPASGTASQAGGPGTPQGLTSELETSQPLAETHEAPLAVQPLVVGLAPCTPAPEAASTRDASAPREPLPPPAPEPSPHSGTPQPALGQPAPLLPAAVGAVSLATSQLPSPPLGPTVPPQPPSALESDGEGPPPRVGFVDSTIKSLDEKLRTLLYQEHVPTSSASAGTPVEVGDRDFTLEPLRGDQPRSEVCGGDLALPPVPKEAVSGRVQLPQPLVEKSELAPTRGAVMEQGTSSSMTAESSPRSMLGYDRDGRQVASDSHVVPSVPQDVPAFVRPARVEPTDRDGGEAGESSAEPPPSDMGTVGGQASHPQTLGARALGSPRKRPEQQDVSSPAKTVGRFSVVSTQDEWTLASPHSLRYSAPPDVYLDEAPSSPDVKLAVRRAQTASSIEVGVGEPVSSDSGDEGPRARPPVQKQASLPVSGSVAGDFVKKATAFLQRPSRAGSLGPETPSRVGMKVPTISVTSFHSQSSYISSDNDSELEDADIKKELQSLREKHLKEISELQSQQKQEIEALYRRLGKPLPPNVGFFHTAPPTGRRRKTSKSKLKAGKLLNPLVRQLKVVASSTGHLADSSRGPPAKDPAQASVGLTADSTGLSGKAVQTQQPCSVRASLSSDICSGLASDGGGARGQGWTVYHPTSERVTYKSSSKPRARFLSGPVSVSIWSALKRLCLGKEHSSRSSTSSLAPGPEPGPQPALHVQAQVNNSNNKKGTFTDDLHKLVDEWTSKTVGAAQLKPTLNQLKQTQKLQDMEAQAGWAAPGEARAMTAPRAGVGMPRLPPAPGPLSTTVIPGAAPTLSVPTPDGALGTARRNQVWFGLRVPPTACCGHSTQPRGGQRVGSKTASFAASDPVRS
Serine/threonine-protein kinase Nek3 (Homo sapiens), sequence (P51956 whole entry, the tested form may be a part): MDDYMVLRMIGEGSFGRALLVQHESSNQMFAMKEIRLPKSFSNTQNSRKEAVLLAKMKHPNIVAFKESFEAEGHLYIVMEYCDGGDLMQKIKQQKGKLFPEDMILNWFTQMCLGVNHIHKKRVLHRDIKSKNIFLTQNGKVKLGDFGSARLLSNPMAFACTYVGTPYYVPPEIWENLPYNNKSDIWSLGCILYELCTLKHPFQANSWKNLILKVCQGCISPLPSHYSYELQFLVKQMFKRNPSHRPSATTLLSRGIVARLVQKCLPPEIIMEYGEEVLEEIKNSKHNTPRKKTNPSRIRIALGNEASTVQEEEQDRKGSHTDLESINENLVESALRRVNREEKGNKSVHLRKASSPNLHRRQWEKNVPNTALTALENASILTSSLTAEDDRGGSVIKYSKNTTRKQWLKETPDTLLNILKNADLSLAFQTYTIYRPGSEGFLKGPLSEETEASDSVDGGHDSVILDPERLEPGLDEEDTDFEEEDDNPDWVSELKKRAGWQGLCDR

COc1cc(OC)c(Cl)c(N2Cc3cnc(Nc4ccc(F)cc4)nc3N(C3CCN(C(=O)/C=C/CN(C)C)CC3)C2=O)c1Cl
Activity [1]: 47%
Activity [2]: 100%
Activity [3]: 100%
Activity [4]: 96%
Activity [5]: 7%
Activity [6]: 98%
Activity [7]: 100%
Activity [8]: 80%
Activity [9]: 66%
Activity [10]: 100%
Activity [11]: 79%
Activity [12]: 100%
Activity [13]: 92%
Activity [14]: 86%
Activity [15]: 93%
Activity [16]: 7.1%
Activity [17]: 100%
Activity [18]: 100%
Activity [19]: 95%
Activity [20]: 96%
Activity [21]: 90%
